According to ChEMBL document CHEMBL1138345, “Scouting human A3 adenosine receptor antagonist binding mode using a molecular simplification approach: from triazoloquinoxaline to a pyrimidine skeleton as a key study” (J Med Chem, 2007):

Experiments:
[1] = target: Adenosine receptor A2a (Homo sapiens) (UniProt P29274); assay: Displacement of [3H]ZM-241385 from human adenosine A2A receptor expressed in CHO cell membranes at 1 uM
Method in brief: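 Binding of 1 nM [³H]ZM-241385 to hA2A CHO membranes (50 µg protein) in 50 mM Tris HCl, 10 mM MgCl₂, pH 7.4, 60 min at 4 °C; nonspecific binding with 1 µM ZM-241385; filtration and counting; % inhibition at 1 µM test compound.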

[2] = target: T1, Adenosine receptor A1 (Homo sapiens) (UniProt P30542); assay: Displacement of [3H]DPCPX from human adenosine A1 receptor expressed in CHO cell membranes at 1 uM
T1 sequence (whole entry): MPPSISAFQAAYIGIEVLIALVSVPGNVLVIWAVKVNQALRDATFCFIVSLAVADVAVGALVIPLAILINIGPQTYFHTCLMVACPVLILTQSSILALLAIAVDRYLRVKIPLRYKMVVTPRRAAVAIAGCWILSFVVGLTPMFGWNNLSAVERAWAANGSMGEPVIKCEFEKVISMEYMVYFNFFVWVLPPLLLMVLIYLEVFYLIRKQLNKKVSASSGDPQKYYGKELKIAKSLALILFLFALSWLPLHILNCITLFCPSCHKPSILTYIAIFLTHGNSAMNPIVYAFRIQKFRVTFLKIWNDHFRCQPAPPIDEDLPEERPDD
Method in brief: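 hA1 CHO membranes (50 µg protein) with 1 nM [³H]DPCPX in 50 mM Tris HCl pH 7.4, 120 min at 25 °C; nonspecific binding with 10 µM CHA; glass-fiber filtration, scintillation counting; % inhibition at 1 µM test compound.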

[3] = target: T2, Adenosine receptor A2b (Homo sapiens) (UniProt P29275); assay: Antagonist activity at human adenosine A2B receptor expressed in CHO cells assessed as inhibition of NECA-stimulated cAMP levels at 1 uM; type: functional, cell-based
T2 sequence (whole entry): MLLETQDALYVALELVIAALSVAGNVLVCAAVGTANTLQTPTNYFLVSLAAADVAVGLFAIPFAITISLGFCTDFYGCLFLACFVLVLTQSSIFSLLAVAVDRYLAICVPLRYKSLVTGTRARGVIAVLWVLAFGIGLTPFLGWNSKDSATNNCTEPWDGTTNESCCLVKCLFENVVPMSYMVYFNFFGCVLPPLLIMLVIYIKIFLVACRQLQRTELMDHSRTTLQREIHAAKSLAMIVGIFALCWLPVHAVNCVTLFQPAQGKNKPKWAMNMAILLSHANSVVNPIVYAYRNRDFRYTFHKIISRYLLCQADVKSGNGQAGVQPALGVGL
Method in brief: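 Stably transfected hA2B CHO cells, 1 × 10⁶ cells/assay, preincubated 10 min at 37 °C, pH 7.4, with adenosine deaminase 2 IU/ml and Ro 20-1724 as phosphodiesterase inhibitor. Stimulated by 200 nM NECA; test compound at 1 µM. Stopped with cold 6% TCA; cAMP measured by [³H]cAMP competition protein binding with beef adrenal binding protein. Reported as % inhibition.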

[4] = target: T3, Adenosine receptor A3 (Homo sapiens) (UniProt P0DMS8); assay: Displacement of [125I]ABMECA from human adenosine A3 receptor expressed in CHO cell membranes at 1 uM
T3 sequence (whole entry): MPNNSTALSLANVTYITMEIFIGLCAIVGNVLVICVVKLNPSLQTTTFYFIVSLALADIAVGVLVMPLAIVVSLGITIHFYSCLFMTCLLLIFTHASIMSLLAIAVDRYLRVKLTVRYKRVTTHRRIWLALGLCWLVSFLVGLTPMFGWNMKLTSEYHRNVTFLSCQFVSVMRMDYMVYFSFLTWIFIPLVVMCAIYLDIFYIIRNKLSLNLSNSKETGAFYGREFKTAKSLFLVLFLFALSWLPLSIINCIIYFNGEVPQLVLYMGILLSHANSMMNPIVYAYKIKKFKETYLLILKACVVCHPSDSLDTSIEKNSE
Method in brief: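 Competition at hA3 CHO membranes (50 µg protein) against 0.5 nM [¹²⁵I]AB-MECA, Tris HCl/MgCl₂/EDTA buffer pH 7.4, 120 min at 4 °C; nonspecific binding with 1 µM AB-MECA; test compound at 1 µM; % inhibition of binding.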

Adenosine receptor A3 [5] = target: T4, Adenosine receptor A3 (Homo sapiens, UniProt P0DMS8); assay: Displacement of [125I]ABMECA from human adenosine A3 receptor expressed in CHO cell membranes
T4 sequence (P0DMS8 whole entry): T3 sequence (whole entry)
Method in brief: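 hA3 CHO membranes, 50 µg protein, with 0.5 nM [¹²⁵I]AB-MECA in 50 mM Tris HCl, 10 mM MgCl₂, 1 mM EDTA, pH 7.4. At least 6–8 ligand concentrations, 120 min at 4 °C. Nonspecific binding with 1 µM AB-MECA. Filtration, counting. Ki via Cheng–Prusoff from IC50; means ± SEM of four assays, each in duplicate.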

Adenosine receptor A3 [6] = target: T4, Adenosine receptor A3; assay: Activity at human adenosine A3 receptor expressed in CHO cells assessed as antagonism of Cl-IB-MECA-inhibited cAMP production; type: functional, cell-based
Method in brief: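 CHO cells stably expressing hA3, washed, trypsinized, 1 × 10⁶ cells/assay, preincubated 10 min at 37 °C in buffered salt–glucose medium (pH 7.4) with adenosine deaminase 2 IU/ml and Ro 20-1724. Forskolin 1 µM plus Cl-IB-MECA 100 nM. Stopped with cold 6% TCA, ether-extracted, cAMP by [³H]cAMP competition protein binding. IC50 from sigmoid nonlinear regression; means ± SEM of four experiments.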

Adenosine receptor A2a (Homo sapiens), sequence (P29274 whole entry): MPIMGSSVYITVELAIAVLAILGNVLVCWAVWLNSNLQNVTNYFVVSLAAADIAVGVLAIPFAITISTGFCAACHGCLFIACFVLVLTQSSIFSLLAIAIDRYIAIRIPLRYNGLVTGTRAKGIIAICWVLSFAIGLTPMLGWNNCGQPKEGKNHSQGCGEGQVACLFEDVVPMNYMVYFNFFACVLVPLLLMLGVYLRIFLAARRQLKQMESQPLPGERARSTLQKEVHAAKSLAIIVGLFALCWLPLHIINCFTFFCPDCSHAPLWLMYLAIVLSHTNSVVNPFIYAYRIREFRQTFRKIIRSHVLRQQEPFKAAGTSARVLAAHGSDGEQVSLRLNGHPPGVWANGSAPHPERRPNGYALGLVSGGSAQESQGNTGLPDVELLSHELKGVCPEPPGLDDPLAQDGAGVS

SMILES | Activity [1] | Activity [2] | inhibition [3] | Activity [4] | Ki (Adenosine receptor A3 [5]) | IC50 (Adenosine receptor A3 [6])
COc1ccc(NC(=O)c2cc(N)nc3ccccc23)cc1 | 3% | 2% | 3% | 1% |  | 
O=C(Nc1ccccc1)c1[nH]c(=O)nc2ccccc12 |  |  |  |  | 50 nM | 238 nM
COc1ccc(NC(=O)c2[nH]c(=O)nc3ccccc23)cc1 |  |  |  |  | 19.5 nM | 125 nM
Cc1ccc(NC(=O)c2nc(N)nc3ccccc23)cc1 | 5% | 3% | 4% |  | 98.3 nM | 
COc1ccc(NC(=O)c2nc(N)nc3ccccc23)cc1 | 6% | 8% | 23% |  | 87.5 nM | 
COc1ccc(NC(=O)c2nc(=O)[nH]c3ccccc23)cc1 | 1% | 4% | 9% |  |  | 
O=C(Nc1nc(C(=O)Nc2ccccc2)c2ccccc2n1)c1ccccc1 | 10% | 7% | 3% |  | 182 nM | 
Cc1ccc(NC(=O)c2nc(=O)[nH]c3ccccc23)cc1 | 2% | 21% | 2% |  |  | 
O=C(Nc1ccc(Br)cc1)c1nc(=O)[nH]c2ccccc12 | 1% | 3% | 2% |  |  | 
COc1ccc(NC(=O)c2ccnc(N(C(=O)c3ccccc3)C(=O)c3ccccc3)n2)cc1 | 1% | 5% | 3% | 14% |  | 
Nc1nc(C(=O)Nc2ccccc2)c2ccccc2n1 | 17% | 40% | 5% |  | 350 nM | 
O=C(Nc1ccccc1)c1cc(=O)[nH]c2ccccc12 | 1% | 1% | 2% | 38% |  | 
Nc1cc(C(=O)Nc2ccccc2)c2ccccc2n1 | 2% | 1% | 5% | 6% |  | 
O=C(Nc1ccc(Br)cc1)c1[nH]c(=O)nc2ccccc12 |  |  |  |  | 27.2 nM | 
CC(=O)Nc1nc(C(=O)Nc2ccccc2)c2ccccc2n1 | 7% | 25% | 5% |  | 25.3 nM | 140 nM
Nc1nc(C(=O)Nc2ccc(Br)cc2)c2ccccc2n1 | 1% | 1% | 2% |  | 550 nM | 
Nc1nc(C(=O)NC2CCCCC2)c2ccccc2n1 | 3% | 2% | 1% | 21% |  | 
COc1ccc(NC(=O)c2ccnc(N)n2)cc1 | 6% | 3% | 3% | 15% |  | 
COc1ccc(NC(=O)c2cc(=O)[nH]c3ccccc23)cc1 | 1% | 4% | 3% | 26% |  | 
COc1ccc(NC(=O)c2ccnc(NC(=O)c3ccccc3)n2)cc1 | 6% | 6% | 2% | 22% |  | 
O=C(Nc1ccccc1)c1nc(=O)[nH]c2ccccc12 | 1% | 22% | 4% |  |  | 
Cc1ccc(NC(=O)c2[nH]c(=O)nc3ccccc23)cc1 |  |  |  |  | 26.7 nM | 
